Experiment [1] relates to eight cell lines representing different cancer types. The experiment can be described thus: Drug response viability assay. Format: cell-based. Particulars: 48 h.
The subject of experiment [2] is HT29 colon cancer cell line xenografts. The experiment can be described thus: HT29 colon cancer cell line xenograft treated with alvespimycin. Format: in vivo, BALB/c nude mice. The settings on record: alvespimycin 50 mg/kg intraperitoneally daily, N = 9. Summed up: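 Female BALB/c nude mice, 4–6 weeks old, received 5×10^6 HT29 cells in 100 μL PBS subcutaneously in the dorsal flank. On day 0 they were randomised to vehicle (2% DMSO in PBS) or test compound at 50 mg/kg i.p. daily, N = 9 per group, and sacrificed 7 days later. Tumours were measured by caliper every 1–3 days; volume = (width)2 × length × 0.52; mean ± sd.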

For the next experiment, the system named is UCEC tumors. The settings on record: cited from earlier work.
The subject of experiment [3] is T cells of HLA-A*02 healthy donors. The experiment can be described thus: IFN-γ ELISpot assay. Format: cell-based, human.
Setting [4] is: CD8+ T cell cultures of donor US1 with HLA-A*02:11, peptide 12.5 μg/mL, about 16 hrs (BCM).
[5] abbreviates: donor CN1 with HLA-A*02:01, peptide 10 μg/mL, 20h co-culture (Fudan).

As a reminder, the IC50 is the concentration at which inhibition is half-maximal.

In turn, `CO[C@H]1/C=C\C=C(/C)C(=O)NC2=CC(=O)C(NCCN(C)C)=C(C[C@@H](C)C[C@H](OC)[C@H](O)[C@@H](C)/C=C(\C)[C@@H]1OC(N)=O)C2=O` [alvespimycin] displayed an IC50 in experiment [1] of less than 1000 nM. Moreover, the tumor regression result in experiment [2] was “began to induce tumor regression after seven days of treatment”. `COc1cccc2c1C(=O)c1c(O)c3c(c(O)c1C2=O)C[C@@](O)(C(=O)CO)C[C@@H]3O[C@H]1C[C@H](N)[C@H](O)[C@H](C)O1` [doxorubicin]: the overall response rate with UCEC tumors (unselected UCEC patients) was 16%.

As for `O=C1c2c(O)ccc(O)c2C(=O)c2c(NCCNCCO)ccc(NCCNCCO)c21` [mitoxantrone], the clinical activity entry with UCEC tumors (UCEC tumors among unselected patients) is listed as “lack clinical activity”.

`C=CCNC1=C2C[C@@H](C)C[C@H](OC)[C@H](O)[C@@H](C)/C=C(\C)[C@H](OC(N)=O)[C@@H](OC)/C=C\C=C(/C)C(=O)NC(=CC1=O)C2=O` [tanespimycin] returned an IC50 in experiment [1] of less than 1000 nM. For the compound CILESLFRAV [PEP4], the “T cell reactivity, IFN-γ ELISpot” value in experiment [3] (setting [4]) was “strong reactivity”. For FSYAWPFYNPV [PEP28], in experiment [3] (setting [5]), the “T cell reactivity, IFN-γ ELISpot” value is given as “strong reactivity”.

As to MMGLYDGMEHL [PEP17], the “T cell reactivity, IFN-γ ELISpot” value in experiment [3] (setting [4]) was “strong reactivity”.

Turning to YLVERQLQEI [PEP40], in experiment [3] (setting [5]), the “T cell reactivity, IFN-γ ELISpot” value was “strong reactivity”.

The values above are taken from PMC12010439 (Cell, 2024).
